Test [1] is described as follows: Cytotoxicity against human BEAS2B cells after 48 hrs by MTS assay. As to conditions: BEAS-2B. The format is cell-based.
A further test has as its system MCF7. The test can be described thus: Cytotoxicity against human MCF7 cells after 48 hrs by MTS assay. The format is functional, cell-based. As to conditions: MCF7, 48 h. In a few lines: (§1)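 Cells were kept in RPMI-1640 or DMEM with 10% FBS at 37 °C under 5% CO2 and seeded at 1 × 10^5 cells/mL, with adherent cells allowed 12 h to attach. Compounds were tested at 0.064, 0.32, 1.6, 8 and 40 μM, in triplicate, for 48 h at 37 °C. Cisplatin and paclitaxel were the positive controls. MTS was then added for 4 h and absorbance read at […]. IC50 was calculated by the Reed and Muench method.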

A further test concerns SMMC-7721. In words: Cytotoxicity against human SMMC7721 cells after 48 hrs by MTS assay. It counts as functional, cell-based. As to conditions: SMMC-7721, 48 h. In a few lines: as §1
In a further test the test system is HL-60. The test can be described thus: Cytotoxicity against human HL60 cells after 48 hrs by MTS assay. As to conditions: HL-60, 48 h. The format is functional, cell-based. In a few lines:
as §1

Another test concerns SW480. The test can be described thus: Cytotoxicity against human SW480 cells after 48 hrs by MTS assay. The format is functional, cell-based. As to conditions: SW480, 48 h. In a few lines: as §1
The test system of a further test is A549. In words: Cytotoxicity against human A549 cells after 48 hrs by MTS assay. It counts as functional, cell-based. As to conditions: A549, 48 h. In a few lines:
as §1

The text below walks through data of ChEMBL document CHEMBL3091463, “Cytotoxic ent-kaurane diterpenoids from Salvia cavaleriei” (J Nat Prod, 2013).

`C=C1C(=O)[C@@]23[C@H](O)C[C@@H]4C(C)(C)[C@@H](OC(C)=O)CC[C@@]4(C)[C@@H]2[C@H](O)C[C@@H]1[C@H]3O`: the IC50 amounted to 2.8 µM in test [1]; 3.4 µM in the test with MCF7; 1.1 µM with SMMC-7721; 2.5 µM in the test with HL-60; 1.4 µM in the test with SW480; 3.5 µM with A549.
In the case of `C=C1C(=O)[C@@]23[C@H](O)C[C@@H]4C(C)(C)[C@@H](OC(C)=O)CC[C@@]4(C)[C@@H]2[C@@H](O)C[C@@H]1[C@H]3O`, the IC50 in test [1] is over 10 µM; in the test on MCF7, over 10 µM; in the test with SMMC-7721, 3.8 µM; with HL-60 it was 9.7 µM; with SW480, 5.5 µM; in the test with A549, over 10 µM.
For the molecule `C=C1C(=O)[C@@]23[C@H](O)C[C@@H]4C(C)(C)[C@@H](OC(C)=O)CC[C@@]4(C)[C@@H]2C(=O)C[C@@H]1[C@H]3O`, the IC50 in test [1] was 2 µM; in the test with MCF7 it was 2.5 µM; in the test on SMMC-7721, 3 µM; with HL-60, 2.8 µM; in the test with SW480 it was 1.6 µM; with A549, 2.7 µM.
For `C=C1C(=O)[C@@]23[C@H](O)C[C@@H]4C(C)(C)C(=O)CC[C@@]4(C)[C@@H]2[C@H](O)C[C@@H]1[C@H]3O`, the 50% inhibitory concentration (IC50) in test [1] is over 10 µM; in the test on MCF7, over 10 µM; in the test on SMMC-7721, over 10 µM; in the test with HL-60, over 10 µM; in the test with SW480 it was 8.1 µM; in the test on A549, over 10 µM.
With `C=C1C(=O)[C@@]23[C@H](O)C[C@@H]4C(C)(C)[C@@H](O)CC[C@@]4(C)[C@@H]2C(=O)C[C@@H]1[C@H]3O`, the IC50 in test [1] is over 10 µM; with MCF7, over 10 µM; in the test on SMMC-7721 it was over 10 µM; in the test on HL-60, over 10 µM; in the test with SW480, 7.6 µM; in the test on A549, over 10 µM.
As to `C=C1C(=O)[C@@]23[C@H](O)C[C@@H]4C(C)(C)C(=O)CC[C@@]4(C)[C@@H]2C(=O)C[C@@H]1[C@H]3O`, the IC50 in test [1] worked out at 3.1 µM; in the test on MCF7, 3.1 µM; in the test with SMMC-7721, 4.9 µM; in the test with HL-60, 3.3 µM; in the test on SW480 it was 2.2 µM; with A549, 6.4 µM.
As to `C=C1C(=O)[C@@]23[C@H](O)C[C@@H]4C(C)(C)[C@@H](OC(C)=O)CC[C@@]4(C)[C@@H]2C=C[C@@H]1[C@H]3O`, the IC50 was determined as 0.88 µM in test [1]; 1.7 µM in the test with MCF7; 2.8 µM in the test with SMMC-7721; 2.1 µM in the test on HL-60; 2.8 µM in the test on SW480; 3.1 µM with A549.
Turning to `C=C1C(=O)[C@@]23[C@H](O)C[C@@H]4C(C)(C)[C@@H](OC(C)=O)CC[C@@]4(C)[C@@H]2[C@@H]2O[C@@H]2[C@@H]1[C@H]3O`, the IC50 worked out at 0.73 µM in test [1]; 3 µM in the test with MCF7; 1.3 µM with SMMC-7721; 0.65 µM in the test with HL-60; 1.8 µM in the test on SW480; 1.1 µM in the test on A549.
In the case of `C=C1C(=O)[C@@]23[C@H](O)C[C@@H]4[C@@](C)(COC(C)=O)CCC[C@@]4(C)[C@@H]2C(=O)C[C@@H]1[C@H]3O`, the IC50 came out at 0.87 µM in test [1]; 1.8 µM in the test with MCF7; 0.96 µM in the test with SMMC-7721; 0.71 µM in the test on HL-60; 1.7 µM with SW480; 0.94 µM in the test on A549.
Regarding `COC[C@H]1C(=O)[C@@]23[C@H](O)C[C@@H]4C(C)(C)[C@@H](OC(C)=O)CC[C@@]4(C)[C@@H]2C(=O)C[C@@H]1[C@H]3O`, the IC50 in test [1] worked out at 2.5 µM; in the test with MCF7, 2.5 µM; with SMMC-7721, 4 µM; with HL-60, 3.7 µM; in the test with SW480 it was 2 µM; in the test with A549 it was 2.9 µM.
For `CCOC[C@@H]1C(=O)[C@@]23[C@H](O)C[C@@H]4C(C)(C)[C@@H](OC(C)=O)CC[C@@]4(C)[C@@H]2C(=O)C[C@@H]1[C@H]3O`, the IC50 (in test [1]; in the test with MCF7; in the test with SMMC-7721; in the test on HL-60; in the test with SW480; in the test on A549) was over 10 µM throughout.
Take `CCOC[C@H]1C(=O)[C@@]23[C@H](O)C[C@@H]4C(C)(C)[C@@H](OC(C)=O)CC[C@@]4(C)[C@@H]2C(=O)C[C@@H]1[C@H]3O`: the IC50 in test [1] turned out to be 2.8 µM; in the test on MCF7, 3.1 µM; in the test on SMMC-7721, 3.5 µM; in the test with HL-60, 3.3 µM; with SW480 it was 3 µM; with A549 it was 3.5 µM.
In the case of `COC[C@@H]1C(=O)[C@@]23[C@H](O)C[C@@H]4C(C)(C)C(=O)CC[C@@]4(C)[C@@H]2C(=O)C[C@@H]1[C@H]3O`, the concentration for half-maximal inhibition (IC50) (in test [1]; in the test on MCF7; with SMMC-7721; in the test with HL-60; in the test with SW480; in the test with A549) was over 10 µM each time.
As to `COC[C@@H]1C(=O)[C@@]23[C@H](O)C[C@@H]4[C@@](C)(COC(C)=O)CCC[C@@]4(C)[C@@H]2C(=O)C[C@@H]1[C@H]3O`, the IC50 in test [1] is over 10 µM; in the test on MCF7 it was over 10 µM; in the test on SMMC-7721, over 10 µM; in the test on HL-60, over 10 µM; with SW480, 6.7 µM; with A549, over 10 µM.
As to `COC[C@H]1C(=O)[C@@]23[C@H](O)C[C@@H]4[C@@](C)(COC(C)=O)CCC[C@@]4(C)[C@@H]2C(=O)C[C@@H]1[C@H]3O`, the IC50 was found to be 3 µM in test [1]; 2 µM in the test on MCF7; 3.5 µM with SMMC-7721; 2.8 µM in the test on HL-60; 2.6 µM with SW480; 3 µM with A549.
For `CC(=O)O[C@H]1C(=O)[C@@]2(C)[C@H]([C@H](OC(=O)c3ccccc3)[C@]3(O)C[C@H](OC(=O)[C@H](O)[C@@H](NC(=O)c4ccccc4)c4ccccc4)C(C)=C1C3(C)C)[C@]1(OC(C)=O)CO[C@@H]1C[C@@H]2O` [PACLITAXEL], the IC50 in test [1] is 0.58 µM; in the test with MCF7 it was under 0.008 µM; with SMMC-7721, under 0.008 µM; in the test on HL-60 it was under 0.008 µM; in the test on SW480, under 0.008 µM; in the test with A549, under 0.008 µM.
